Measurements taken from ChEMBL document CHEMBL2380292, “Discovery of SAR184841, a potent and long-lasting inhibitor of 11β-hydroxysteroid dehydrogenase type 1, active in a physiopathological animal model of T2D” (Bioorg Med Chem Lett, 2013).

Target: T1, 11-beta-hydroxysteroid dehydrogenase type 2 (Homo sapiens, UniProt P80365)
T1 sequence (P80365 whole entry): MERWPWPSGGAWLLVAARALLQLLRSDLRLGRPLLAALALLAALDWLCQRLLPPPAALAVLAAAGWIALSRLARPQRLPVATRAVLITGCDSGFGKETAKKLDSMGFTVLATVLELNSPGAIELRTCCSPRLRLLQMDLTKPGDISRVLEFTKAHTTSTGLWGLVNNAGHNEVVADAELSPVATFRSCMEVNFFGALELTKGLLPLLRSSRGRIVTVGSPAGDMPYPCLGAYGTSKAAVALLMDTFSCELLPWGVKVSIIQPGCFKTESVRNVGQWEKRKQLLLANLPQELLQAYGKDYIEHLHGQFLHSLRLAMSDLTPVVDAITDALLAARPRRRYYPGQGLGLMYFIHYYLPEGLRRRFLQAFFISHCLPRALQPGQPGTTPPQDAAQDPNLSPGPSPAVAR
Assay: Inhibition of human 11beta-HSD2
Settings: not given

Row | IC50 [nM] | Structure (SMILES)
1 | > 10000 | COc1ccc(-c2cnc(N3CCN(C(=O)N4CCC(c5cn[nH]c5)C4)c4ccccc43)nc2)cc1 (centres undefined)

System: Mus musculus
Assay: Ex vivo inhibition of 11beta-HSD1 in C57Bl/6J mouse subcutaneous fat at 10 mg/kg, os after 2 hrs
Format: functional
Settings: sc
Method in brief: (§1)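 Mice given a single oral dose as a suspension in Tween 80/0.6% methylcellulose (0.5/99.5, v/v) at 10 mL/kg. At 2 h or 16 h post-dose, animals were killed by cervical dislocation and 50 mg liver and 200 mg subcutaneous fat were taken for 11β-HSD1 activity. Reactions were stopped with HCl 1 N/methanol (1/1). 3H-cortisone and 3H-cortisol were quantified by HPLC with flow scintillation detection.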

Row | Structure (SMILES) | inhibition in vivo at 10 mg/kg [%]
2 | COc1ccc(-c2cnc(N3CCN(C(=O)N[C@H]4C5CC6CC4C[C@](O)(C6)C5)c4ccccc43)nc2)cc1 | 30

System: Liver
Assay: Metabolic stability in mouse liver microsomes
Format: ADME, Microsome
Settings: not given

Row | Structure (SMILES) | Stability [%]
3 | CS(=O)(=O)N1CCN(c2ccc(N3CCN(C(=O)N[C@H]4C5CC6CC4C[C@](C(N)=O)(C6)C5)c4ccccc43)cc2)CC1 | 22
4 | O=C(N[C@H]1C2CC3CC1C[C@](O)(C3)C2)N1CCN(c2ccc(N3CCN(S(=O)(=O)C4CC4)CC3)cn2)c2ccccc21 | 22
5 | CS(=O)(=O)N1CCN(c2ccc(N3CCN(C(=O)N[C@H]4C5CC6CC4C[C@](O)(C6)C5)c4ccccc43)cc2)CC1 | 9

Next, values leading:

Row | Stability [%] | Structure (SMILES)
6 | 14 | CC(=O)N1CCN(c2ccc(N3CCN(C(=O)N[C@H]4C5CC6CC4C[C@](O)(C6)C5)c4ccccc43)nc2)CC1
7 | 21 | COc1ccc(-c2cnc(N3CCN(C(=O)N[C@H]4C5CC6CC4C[C@](O)(C6)C5)c4ccccc43)nc2)cc1

System: Liver microsomes
Assay: Metabolic stability in rat liver microsomes
Format: ADME, Microsome
Settings: not given

Row | Structure (SMILES) | Stability [%]
8 | CS(=O)(=O)N1CCN(c2ccc(N3CCN(C(=O)N[C@H]4C5CC6CC4C[C@](C(N)=O)(C6)C5)c4ccccc43)cc2)CC1 | 26
9 | O=C(N[C@H]1C2CC3CC1C[C@](O)(C3)C2)N1CCN(c2ccc(N3CCN(S(=O)(=O)C4CC4)CC3)cn2)c2ccccc21 | 23
10 | CS(=O)(=O)N1CCN(c2ccc(N3CCN(C(=O)N[C@H]4C5CC6CC4C[C@](O)(C6)C5)c4ccccc43)cc2)CC1 | 17

Next, values leading:

Row | Stability [%] | Structure (SMILES)
11 | 18 | CC(=O)N1CCN(c2ccc(N3CCN(C(=O)N[C@H]4C5CC6CC4C[C@](O)(C6)C5)c4ccccc43)nc2)CC1
12 | 33 | COc1ccc(-c2cnc(N3CCN(C(=O)N[C@H]4C5CC6CC4C[C@](O)(C6)C5)c4ccccc43)nc2)cc1

Target: Cytochrome P450 3A4 (Homo sapiens, UniProt P08684)
Sequence (P08684 whole entry): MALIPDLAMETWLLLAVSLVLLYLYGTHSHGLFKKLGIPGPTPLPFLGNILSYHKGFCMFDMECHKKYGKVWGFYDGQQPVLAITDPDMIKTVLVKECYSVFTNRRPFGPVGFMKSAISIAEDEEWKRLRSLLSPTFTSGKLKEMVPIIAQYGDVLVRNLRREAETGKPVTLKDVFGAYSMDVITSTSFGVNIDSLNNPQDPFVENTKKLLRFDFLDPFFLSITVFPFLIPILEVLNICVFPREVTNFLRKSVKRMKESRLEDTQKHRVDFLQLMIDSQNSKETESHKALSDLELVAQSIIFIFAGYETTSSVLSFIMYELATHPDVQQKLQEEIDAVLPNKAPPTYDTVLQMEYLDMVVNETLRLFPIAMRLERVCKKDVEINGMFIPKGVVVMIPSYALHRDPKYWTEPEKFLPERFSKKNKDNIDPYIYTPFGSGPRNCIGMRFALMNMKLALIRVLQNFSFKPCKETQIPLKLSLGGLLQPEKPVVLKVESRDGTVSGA
Assay: Inhibition of CYP3A4 (unknown origin)
Format: ADME
Settings: not given

Row | Structure (SMILES) | IC50 [nM]
13 | CS(=O)(=O)N1CCN(c2ccc(N3CCN(C(=O)N[C@H]4C5CC6CC4C[C@](C(N)=O)(C6)C5)c4ccccc43)cc2)CC1 | > 10000
14 | O=C(N[C@H]1C2CC3CC1C[C@](O)(C3)C2)N1CCN(c2ccc(N3CCN(S(=O)(=O)C4CC4)CC3)cn2)c2ccccc21 | > 10000
15 | CS(=O)(=O)N1CCN(c2ccc(N3CCN(C(=O)N[C@H]4C5CC6CC4C[C@](O)(C6)C5)c4ccccc43)cc2)CC1 | > 10000

Second part, the molecule after the results:

Row | IC50 [nM] | Structure (SMILES)
16 | < 300 | COc1ccc(-c2cnc(N3CCN(C(=O)N4CCC(c5cn[nH]c5)C4)c4ccccc43)nc2)cc1 (centres undefined)
17 | > 30000 | CC(=O)N1CCN(c2ccc(N3CCN(C(=O)N[C@H]4C5CC6CC4C[C@](O)(C6)C5)c4ccccc43)nc2)CC1
18 | > 10000 | COc1ccc(-c2cnc(N3CCN(C(=O)N[C@H]4C5CC6CC4C[C@](O)(C6)C5)c4ccccc43)nc2)cc1

System: Mus musculus
Assay: Ex vivo inhibition of 11beta-HSD1 in C57Bl/6J mouse subcutaneous fat at 30 mg/kg, os after 2 hrs
Format: functional
Settings: sc
Method in brief: as §1

Row | Structure (SMILES) | inhibition in vivo at 30 mg/kg [%]
19 | COc1ccc(-c2cnc(N3CCN(C(=O)N4CCC(c5cn[nH]c5)C4)c4ccccc43)nc2)cc1 (centres undefined) | 70

System: Mus musculus
Assay: Ex vivo inhibition of 11beta-HSD1 in C57Bl/6J mouse liver at 10 mg/kg, os after 2 hrs
Format: functional
Settings: not given
Method in brief: as §1

Row | Structure (SMILES) | inhibition in vivo at 10 mg/kg [%]
20 | COc1ccc(-c2cnc(N3CCN(C(=O)N[C@H]4C5CC6CC4C[C@](O)(C6)C5)c4ccccc43)nc2)cc1 | 40

System: Mus musculus
Assay: Ex vivo inhibition of 11beta-HSD1 in C57Bl/6J mouse liver at 30 mg/kg, po after 16 hrs
Format: functional
Settings: not given
Method in brief: as §1

Row | Structure (SMILES) | inhibition in vivo at 30 mg/kg [%]
21 | CS(=O)(=O)N1CCN(c2ccc(N3CCN(C(=O)N[C@H]4C5CC6CC4C[C@](C(N)=O)(C6)C5)c4ccccc43)cc2)CC1 | 55
22 | CC(=O)N1CCN(c2ccc(N3CCN(C(=O)N[C@H]4C5CC6CC4C[C@](O)(C6)C5)c4ccccc43)nc2)CC1 | 0
23 | O=C(N[C@H]1C2CC3CC1C[C@](O)(C3)C2)N1CCN(c2ccc(N3CCN(S(=O)(=O)C4CC4)CC3)cn2)c2ccccc21 | 65
24 | CS(=O)(=O)N1CCN(c2ccc(N3CCN(C(=O)N[C@H]4C5CC6CC4C[C@](O)(C6)C5)c4ccccc43)cc2)CC1 | 80

System: not listed separately
Assay: Permeability across human Caco2 cells
Format: ADME, cell-based
Settings: Caco-2, read-out: permeability
Method in brief: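 Permeability was measured with the compound alone and in the presence of the P-gp inhibitor elacridar, and expressed in 10^-7 cm/s.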

Row | Structure (SMILES) | Papp [×10⁻⁶ cm/s]
25 | CS(=O)(=O)N1CCN(c2ccc(N3CCN(C(=O)N[C@H]4C5CC6CC4C[C@](C(N)=O)(C6)C5)c4ccccc43)cc2)CC1 | 3
26 | O=C(N[C@H]1C2CC3CC1C[C@](O)(C3)C2)N1CCN(c2ccc(N3CCN(S(=O)(=O)C4CC4)CC3)cn2)c2ccccc21 | 9.8
27 | CS(=O)(=O)N1CCN(c2ccc(N3CCN(C(=O)N[C@H]4C5CC6CC4C[C@](O)(C6)C5)c4ccccc43)cc2)CC1 | 19.4

More lines, now with the values ahead:

Row | Papp [×10⁻⁶ cm/s] | Structure (SMILES)
28 | 1 | CC(=O)N1CCN(c2ccc(N3CCN(C(=O)N[C@H]4C5CC6CC4C[C@](O)(C6)C5)c4ccccc43)nc2)CC1
29 | 24.8 | COc1ccc(-c2cnc(N3CCN(C(=O)N[C@H]4C5CC6CC4C[C@](O)(C6)C5)c4ccccc43)nc2)cc1

System: Mus musculus
Assay: Ex vivo inhibition of 11beta-HSD1 in C57Bl/6J mouse liver at 30 mg/kg, os after 2 hrs
Format: functional
Settings: not given
Method in brief: as §1

Row | Structure (SMILES) | inhibition in vivo at 30 mg/kg [%]
30 | COc1ccc(-c2cnc(N3CCN(C(=O)N4CCC(c5cn[nH]c5)C4)c4ccccc43)nc2)cc1 (centres undefined) | 90

Target: 11-beta-hydroxysteroid dehydrogenase 1 (Rattus norvegicus, UniProt P16232)
Sequence (P16232 whole entry): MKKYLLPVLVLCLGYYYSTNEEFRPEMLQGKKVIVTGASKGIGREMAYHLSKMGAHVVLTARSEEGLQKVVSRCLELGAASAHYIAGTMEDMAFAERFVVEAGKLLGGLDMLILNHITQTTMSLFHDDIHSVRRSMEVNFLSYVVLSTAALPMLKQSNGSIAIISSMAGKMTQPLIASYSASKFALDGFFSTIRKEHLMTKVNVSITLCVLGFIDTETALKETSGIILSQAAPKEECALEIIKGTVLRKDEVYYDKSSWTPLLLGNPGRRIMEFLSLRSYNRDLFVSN
Assay: Inhibition of rat 11beta-HSD1
Settings: not given

Row | Structure (SMILES) | IC50 [nM]
31 | CS(=O)(=O)N1CCN(c2ccc(N3CCN(C(=O)N[C@H]4C5CC6CC4C[C@](C(N)=O)(C6)C5)c4ccccc43)cc2)CC1 | 24
32 | O=C(N[C@H]1C2CC3CC1C[C@](O)(C3)C2)N1CCN(c2ccc(N3CCN(S(=O)(=O)C4CC4)CC3)cn2)c2ccccc21 | 21
33 | CS(=O)(=O)N1CCN(c2ccc(N3CCN(C(=O)N[C@H]4C5CC6CC4C[C@](O)(C6)C5)c4ccccc43)cc2)CC1 | 114

Next, values leading:

Row | IC50 [nM] | Structure (SMILES)
34 | 600 | COc1ccc(-c2cnc(N3CCN(C(=O)N4CCC(c5cn[nH]c5)C4)c4ccccc43)nc2)cc1 (centres undefined)
35 | 65 | CC(=O)N1CCN(c2ccc(N3CCN(C(=O)N[C@H]4C5CC6CC4C[C@](O)(C6)C5)c4ccccc43)nc2)CC1
36 | 110 | COc1ccc(-c2cnc(N3CCN(C(=O)N[C@H]4C5CC6CC4C[C@](O)(C6)C5)c4ccccc43)nc2)cc1

System: Liver microsomes
Assay: Metabolic stability in human liver microsomes
Format: ADME, Microsome
Settings: not given

Row | Structure (SMILES) | Stability [%]
37 | CS(=O)(=O)N1CCN(c2ccc(N3CCN(C(=O)N[C@H]4C5CC6CC4C[C@](C(N)=O)(C6)C5)c4ccccc43)cc2)CC1 | 3
38 | O=C(N[C@H]1C2CC3CC1C[C@](O)(C3)C2)N1CCN(c2ccc(N3CCN(S(=O)(=O)C4CC4)CC3)cn2)c2ccccc21 | 9
39 | CS(=O)(=O)N1CCN(c2ccc(N3CCN(C(=O)N[C@H]4C5CC6CC4C[C@](O)(C6)C5)c4ccccc43)cc2)CC1 | 2

Second part, the molecule after the results:

Row | Stability [%] | Structure (SMILES)
40 | 5 | CC(=O)N1CCN(c2ccc(N3CCN(C(=O)N[C@H]4C5CC6CC4C[C@](O)(C6)C5)c4ccccc43)nc2)CC1
41 | 41 | COc1ccc(-c2cnc(N3CCN(C(=O)N[C@H]4C5CC6CC4C[C@](O)(C6)C5)c4ccccc43)nc2)cc1

System: Mus musculus
Assay: Ex vivo inhibition of 11beta-HSD1 in C57Bl/6J mouse subcutaneous fat at 30 mg/kg, po after 16 hrs
Format: functional
Settings: not given
Method in brief: as §1

Row | Structure (SMILES) | inhibition in vivo at 30 mg/kg [%]
42 | CS(=O)(=O)N1CCN(c2ccc(N3CCN(C(=O)N[C@H]4C5CC6CC4C[C@](C(N)=O)(C6)C5)c4ccccc43)cc2)CC1 | 30
43 | CC(=O)N1CCN(c2ccc(N3CCN(C(=O)N[C@H]4C5CC6CC4C[C@](O)(C6)C5)c4ccccc43)nc2)CC1 | 0
44 | O=C(N[C@H]1C2CC3CC1C[C@](O)(C3)C2)N1CCN(c2ccc(N3CCN(S(=O)(=O)C4CC4)CC3)cn2)c2ccccc21 | 40
45 | CS(=O)(=O)N1CCN(c2ccc(N3CCN(C(=O)N[C@H]4C5CC6CC4C[C@](O)(C6)C5)c4ccccc43)cc2)CC1 | 55

Target: 11-beta-hydroxysteroid dehydrogenase 1 (Mus musculus, UniProt P50172)
Sequence (P50172 whole entry): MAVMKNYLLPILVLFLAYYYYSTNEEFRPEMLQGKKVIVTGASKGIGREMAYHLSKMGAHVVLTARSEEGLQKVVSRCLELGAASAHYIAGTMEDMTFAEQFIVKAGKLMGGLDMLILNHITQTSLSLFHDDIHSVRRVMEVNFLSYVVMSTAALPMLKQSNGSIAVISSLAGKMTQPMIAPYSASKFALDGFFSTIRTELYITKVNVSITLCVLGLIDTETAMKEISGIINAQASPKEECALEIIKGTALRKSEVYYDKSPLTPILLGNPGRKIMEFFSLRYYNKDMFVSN
Assay: Inhibition of mouse recombinant 11beta-HSD1 by scintillation proximity assay
Settings: not given

Row | IC50 [nM] | Structure (SMILES)
46 | 5 | CS(=O)(=O)N1CCN(c2ccc(N3CCN(C(=O)N[C@H]4C5CC6CC4C[C@](C(N)=O)(C6)C5)c4ccccc43)cc2)CC1
47 | 21 | O=C(N[C@H]1C2CC3CC1C[C@](O)(C3)C2)N1CCN(c2ccc(N3CCN(S(=O)(=O)C4CC4)CC3)cn2)c2ccccc21
48 | 1 | CS(=O)(=O)N1CCN(c2ccc(N3CCN(C(=O)N[C@H]4C5CC6CC4C[C@](O)(C6)C5)c4ccccc43)cc2)CC1
49 | 15 | COc1ccc(-c2cnc(N3CCN(C(=O)N[C@H]4C5CC6CC4C[C@](O)(C6)C5)c4ccccc43)nc2)cc1
